Assay results published in ChEMBL document CHEMBL1687776, “Origin and molecular evolution of the determinant of methicillin resistance in staphylococci” (2010).
Values after ≈ are worked out from the molar mass of the structure shown.

Assays:
[1] = system: Staphylococcus vitulinus; experiment: Antibacterial activity against mecA-negative Staphylococcus vitulinus SVMN03 by agar dilution method; assay type: functional; settings: Mammaliicoccus vitulinus
Procedure, shortened: (§1)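 MIC by agar dilution on Mueller-Hinton agar following CLSI guidelines. Resistance was assigned using CLSI breakpoints. Agents tested were oxacillin, ampicillin, ceftizoxime, ceftriaxone and cefoxitin. Strains were from animal or food sources and identified by hsp60 and/or sodA sequencing. mecA absence was assessed by PCR with degenerate primers for mecA and its homologues.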

[2] = system: Staphylococcus fleurettii; experiment: Antibacterial activity against methicillin-resistant mecA-positive Staphylococcus fleurettii SFMP07 by agar dilution method; assay type: functional; settings: Mammaliicoccus fleurettii
Procedure, shortened: (§2)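 MIC by agar dilution on Mueller-Hinton agar per CLSI guidance; resistance judged against CLSI breakpoints. Strains were animal or food isolates (type strains for S. sciuri subspecies), typed by hsp60 and/or sodA sequencing; mecA homologue carriage checked by PCR with degenerate primers. Agents tested: oxacillin, ampicillin, ceftizoxime, ceftriaxone, cefoxitin.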

[3] = system: Staphylococcus fleurettii; experiment: Antibacterial activity against methicillin-resistant mecA-positive Staphylococcus fleurettii SFMP08 by agar dilution method; assay type: functional; settings: Mammaliicoccus fleurettii; procedure, shortened: as §2
[4] = system: Staphylococcus vitulinus; experiment: Antibacterial activity against mecA-negative Staphylococcus vitulinus SVMN05 by agar dilution method; assay type: functional; settings: Mammaliicoccus vitulinus; procedure, shortened: as §2
[5] = system: Staphylococcus vitulinus; experiment: Antibacterial activity against methicillin-resistant mecA-positive Staphylococcus vitulinus SVMP05 by agar dilution method; assay type: functional; settings: Mammaliicoccus vitulinus; procedure, shortened: as §2
[6] = system: Staphylococcus vitulinus; experiment: Antibacterial activity against methicillin-resistant mecA-positive Staphylococcus vitulinus SVMP04 by agar dilution method; assay type: functional; settings: Mammaliicoccus vitulinus; procedure, shortened: as §2
[7] = system: Staphylococcus vitulinus; experiment: Antibacterial activity against mecA-negative Staphylococcus vitulinus SVMN06 by agar dilution method; assay type: functional; settings: Mammaliicoccus vitulinus; procedure, shortened: as §2
[8] = system: Staphylococcus vitulinus; experiment: Antibacterial activity against mecA-negative Staphylococcus vitulinus SVMN12 by agar dilution method; assay type: functional; settings: Mammaliicoccus vitulinus; procedure, shortened: as §2
[9] = system: Staphylococcus vitulinus; experiment: Antibacterial activity against methicillin-resistant mecA-positive Staphylococcus vitulinus SVMP01 by agar dilution method; assay type: functional; settings: Mammaliicoccus vitulinus; procedure, shortened: as §2
[10] = Antibacterial activity against methicillin-resistant mecA-positive Staphylococcus sciuri subsp. rodentium ATCC 700061T by agar dilution method; assay type: functional; settings: Mammaliicoccus sciuri; procedure, shortened: as §2
[11] = system: Staphylococcus fleurettii; experiment: Antibacterial activity against methicillin-resistant mecA-positive Staphylococcus fleurettii SFMP02 by agar dilution method; assay type: functional; settings: Mammaliicoccus fleurettii; procedure, shortened: as §2
[12] = system: Staphylococcus vitulinus; experiment: Antibacterial activity against methicillin-resistant mecA-positive Staphylococcus vitulinus SVMP02 by agar dilution method; assay type: functional; settings: Mammaliicoccus vitulinus; procedure, shortened: as §2
[13] = system: Staphylococcus fleurettii; experiment: Antibacterial activity against mecA-negative Staphylococcus fleurettii SFMN01 by agar dilution method; assay type: functional; settings: Mammaliicoccus fleurettii; procedure, shortened: as §1
[14] = system: Staphylococcus fleurettii; experiment: Antibacterial activity against methicillin-resistant mecA-positive Staphylococcus fleurettii SFMP03 by agar dilution method; assay type: functional; settings: Mammaliicoccus fleurettii; procedure, shortened: as §2
[15] = system: Staphylococcus fleurettii; experiment: Antibacterial activity against methicillin-resistant mecA-positive Staphylococcus fleurettii SFMP04 by agar dilution method; assay type: functional; settings: Mammaliicoccus fleurettii; procedure, shortened: as §2
[16] = Antibacterial activity against mecA-positive Staphylococcus sciuri subsp. carnaticus ATCC 700058T by agar dilution method; settings: Mammaliicoccus sciuri
[17] = system: Staphylococcus vitulinus; experiment: Antibacterial activity against mecA-negative Staphylococcus vitulinus SVMN11 by agar dilution method; assay type: functional; settings: Mammaliicoccus vitulinus; procedure, shortened: as §2
[18] = system: Staphylococcus fleurettii; experiment: Antibacterial activity against methicillin-resistant mecA-positive Staphylococcus fleurettii SFMP01(CCUG 43834T) by agar dilution method; assay type: functional; settings: Mammaliicoccus fleurettii; procedure, shortened: as §2
[19] = system: Staphylococcus vitulinus; experiment: Antibacterial activity against mecA-negative Staphylococcus vitulinus SVMN02 by agar dilution method; assay type: functional; settings: Mammaliicoccus vitulinus; procedure, shortened: as §2
[20] = system: Staphylococcus vitulinus; experiment: Antibacterial activity against mecA-negative Staphylococcus vitulinus SVMN14 by agar dilution method; assay type: functional; settings: Mammaliicoccus vitulinus; procedure, shortened: as §2
[21] = system: Staphylococcus fleurettii; experiment: Antibacterial activity against mecA-negative Staphylococcus fleurettii SFMN02 by agar dilution method; assay type: functional; settings: Mammaliicoccus fleurettii; procedure, shortened: as §1
[22] = system: Staphylococcus vitulinus; experiment: Antibacterial activity against mecA-negative Staphylococcus vitulinus SVMN07 by agar dilution method; assay type: functional; settings: Mammaliicoccus vitulinus; procedure, shortened: as §2
[23] = system: Staphylococcus vitulinus; experiment: Antibacterial activity against methicillin-resistant mecA-positive Staphylococcus vitulinus SVMP03 by agar dilution method; assay type: functional; settings: Mammaliicoccus vitulinus; procedure, shortened: as §2
[24] = system: Staphylococcus vitulinus; experiment: Antibacterial activity against mecA-negative Staphylococcus vitulinus SVMN01 (ATCC 51145T) by agar dilution method; assay type: functional; settings: Mammaliicoccus vitulinus; procedure, shortened: as §1
[25] = system: Staphylococcus vitulinus; experiment: Antibacterial activity against mecA-negative Staphylococcus vitulinus SVMN08 by agar dilution method; assay type: functional; settings: Mammaliicoccus vitulinus; procedure, shortened: as §1
[26] = system: Staphylococcus vitulinus; experiment: Antibacterial activity against mecA-negative Staphylococcus vitulinus SVMN09 by agar dilution method; assay type: functional; settings: Mammaliicoccus vitulinus; procedure, shortened: as §2
[27] = system: Staphylococcus fleurettii; experiment: Antibacterial activity against methicillin-resistant mecA-positive Staphylococcus fleurettii SFMP06 by agar dilution method; assay type: functional; settings: Mammaliicoccus fleurettii; procedure, shortened: as §2
[28] = system: Mammaliicoccus lentus; experiment: Antibacterial activity against mecA-negative Staphylococcus lentus ATCC 29070T by agar dilution method; assay type: functional; procedure, shortened: as §1
[29] = Antibacterial activity against methicillin-resistant mecA-positive Staphylococcus sciuri subsp. sciuri ATCC 29062T by agar dilution method; assay type: functional; settings: Mammaliicoccus sciuri; procedure, shortened: as §2
[30] = system: Staphylococcus fleurettii; experiment: Antibacterial activity against methicillin-resistant mecA-positive Staphylococcus fleurettii SFMP05 by agar dilution method; assay type: functional; settings: Mammaliicoccus fleurettii; procedure, shortened: as §2
[31] = system: Staphylococcus vitulinus; experiment: Antibacterial activity against mecA-negative Staphylococcus vitulinus SVMN04 by agar dilution method; assay type: functional; settings: Mammaliicoccus vitulinus; procedure, shortened: as §2
[32] = system: Staphylococcus vitulinus; experiment: Antibacterial activity against mecA-negative Staphylococcus vitulinus SVMN13 by agar dilution method; assay type: functional; settings: Mammaliicoccus vitulinus; procedure, shortened: as §1
[33] = system: Staphylococcus vitulinus; experiment: Antibacterial activity against methicillin-resistant mecA-positive Staphylococcus vitulinus SVMP06 by agar dilution method; assay type: functional; settings: Mammaliicoccus vitulinus; procedure, shortened: as §2
[34] = system: Staphylococcus vitulinus; experiment: Antibacterial activity against mecA-negative Staphylococcus vitulinus SVMN10 by agar dilution method; assay type: functional; settings: Mammaliicoccus vitulinus; procedure, shortened: as §1

CO/N=C(\C(=O)N[C@@H]1C(=O)N2C(C(=O)O)=CCS[C@H]12)c1csc(N)n1 [CEFTIZOXIME] showed an MIC [1] of 0.25 µg/mL (≈ 0.652 µM), an MIC [2] of 4 µg/mL (≈ 10.4 µM) and an MIC [3] of 32 µg/mL (≈ 83.5 µM). It also gave an MIC [4] of 0.5 µg/mL (≈ 1.3 µM), an MIC [5] of 1 µg/mL (≈ 2.61 µM) and an MIC [6] of 0.5 µg/mL (≈ 1.3 µM). It also gave an MIC [7] of 0.5 µg/mL (≈ 1.3 µM), an MIC [8] of 0.5 µg/mL (≈ 1.3 µM) and an MIC [9] of 0.5 µg/mL (≈ 1.3 µM). For the same molecule, the MIC [10] was 2 µg/mL (≈ 5.22 µM), the MIC [11] was 32 µg/mL (≈ 83.5 µM) and the MIC [12] was 0.5 µg/mL (≈ 1.3 µM). The MIC [13] was 2 µg/mL (≈ 5.22 µM), the MIC [14] was 128 µg/mL (≈ 334 µM) and the MIC [15] was 64 µg/mL (≈ 167 µM). It also gave an MIC [16] of 2 µg/mL (≈ 5.22 µM), an MIC [17] of 1 µg/mL (≈ 2.61 µM) and an MIC [18] of 32 µg/mL (≈ 83.5 µM). The MIC [19] was 1 µg/mL (≈ 2.61 µM), the MIC [20] was 0.5 µg/mL (≈ 1.3 µM) and the MIC [21] was 2 µg/mL (≈ 5.22 µM). The MIC [22] was 0.5 µg/mL (≈ 1.3 µM), the MIC [23] was 0.5 µg/mL (≈ 1.3 µM) and the MIC [24] was 4 µg/mL (≈ 10.4 µM). For the same molecule, the MIC [25] was 0.25 µg/mL (≈ 0.652 µM), the MIC [26] was 0.5 µg/mL (≈ 1.3 µM) and the MIC [27] was 32 µg/mL (≈ 83.5 µM). For the same molecule, the MIC [28] was 1 µg/mL (≈ 2.61 µM), the MIC [29] was 2 µg/mL (≈ 5.22 µM) and the MIC [30] was 4 µg/mL (≈ 10.4 µM). The MIC [31] was 0.5 µg/mL (≈ 1.3 µM), the MIC [32] was 0.25 µg/mL (≈ 0.652 µM) and the MIC [33] was 0.5 µg/mL (≈ 1.3 µM). The MIC [34] was 0.25 µg/mL (≈ 0.652 µM).
Work on Cc1onc(-c2ccccc2)c1C(=O)N[C@@H]1C(=O)N2[C@@H]1SC(C)(C)[C@@H]2C(=O)O [OXACILLIN] yielded an MIC [1] of 0.5 µg/mL (≈ 1.25 µM), an MIC [2] of 8 µg/mL (≈ 19.9 µM) and an MIC [3] of 64 µg/mL (≈ 159 µM). It also gave an MIC [4] of 0.25 µg/mL (≈ 0.623 µM), an MIC [5] of 0.5 µg/mL (≈ 1.25 µM) and an MIC [6] of 0.5 µg/mL (≈ 1.25 µM). The MIC [7] was 0.5 µg/mL (≈ 1.25 µM), the MIC [8] was 0.5 µg/mL (≈ 1.25 µM) and the MIC [9] was 0.5 µg/mL (≈ 1.25 µM). It also gave an MIC [10] of 0.5 µg/mL (≈ 1.25 µM), an MIC [11] of 8 µg/mL (≈ 19.9 µM) and an MIC [12] of 0.5 µg/mL (≈ 1.25 µM). The MIC [13] was 0.5 µg/mL (≈ 1.25 µM), the MIC [14] was 128 µg/mL (≈ 319 µM) and the MIC [15] was 128 µg/mL (≈ 319 µM). It also gave an MIC [16] of 1 µg/mL (≈ 2.49 µM), an MIC [17] of 0.5 µg/mL (≈ 1.25 µM) and an MIC [18] of 64 µg/mL (≈ 159 µM). For the same molecule, the MIC [19] was 0.5 µg/mL (≈ 1.25 µM), the MIC [20] was 0.5 µg/mL (≈ 1.25 µM) and the MIC [21] was 0.5 µg/mL (≈ 1.25 µM). It also gave an MIC [22] of 0.5 µg/mL (≈ 1.25 µM), an MIC [23] of 0.5 µg/mL (≈ 1.25 µM) and an MIC [24] of 0.5 µg/mL (≈ 1.25 µM). For the same molecule, the MIC [25] was 0.5 µg/mL (≈ 1.25 µM), the MIC [26] was 0.5 µg/mL (≈ 1.25 µM) and the MIC [27] was 64 µg/mL (≈ 159 µM). The MIC [28] was 0.5 µg/mL (≈ 1.25 µM), the MIC [29] was 0.5 µg/mL (≈ 1.25 µM) and the MIC [30] was 32 µg/mL (≈ 79.7 µM). The MIC [31] was 0.5 µg/mL (≈ 1.25 µM), the MIC [32] was 0.5 µg/mL (≈ 1.25 µM) and the MIC [33] was 0.5 µg/mL (≈ 1.25 µM). The MIC [34] was 0.5 µg/mL (≈ 1.25 µM).
